Laboratory results published in ChEMBL document CHEMBL4406804, “Discovery of a Potent Steroidal Glucocorticoid Receptor Antagonist with Enhanced Selectivity against the Progesterone and Androgen Receptors (OP-3633)” (J Med Chem, 2019).
Activity calls are given as the source filed them. No cut-off for these calls is given here.

Assays:
Assay type in all cases: cell-based
Progesterone receptor = target: T1, Progesterone receptor (Homo sapiens, UniProt P06401); test: Antagonist activity at human progesterone receptor expressed in CHO-K1 cells harboring firefly luciferase gene after 20 hrs by One-Glo luciferase reporter gene assay
T1 sequence (P06401 whole entry): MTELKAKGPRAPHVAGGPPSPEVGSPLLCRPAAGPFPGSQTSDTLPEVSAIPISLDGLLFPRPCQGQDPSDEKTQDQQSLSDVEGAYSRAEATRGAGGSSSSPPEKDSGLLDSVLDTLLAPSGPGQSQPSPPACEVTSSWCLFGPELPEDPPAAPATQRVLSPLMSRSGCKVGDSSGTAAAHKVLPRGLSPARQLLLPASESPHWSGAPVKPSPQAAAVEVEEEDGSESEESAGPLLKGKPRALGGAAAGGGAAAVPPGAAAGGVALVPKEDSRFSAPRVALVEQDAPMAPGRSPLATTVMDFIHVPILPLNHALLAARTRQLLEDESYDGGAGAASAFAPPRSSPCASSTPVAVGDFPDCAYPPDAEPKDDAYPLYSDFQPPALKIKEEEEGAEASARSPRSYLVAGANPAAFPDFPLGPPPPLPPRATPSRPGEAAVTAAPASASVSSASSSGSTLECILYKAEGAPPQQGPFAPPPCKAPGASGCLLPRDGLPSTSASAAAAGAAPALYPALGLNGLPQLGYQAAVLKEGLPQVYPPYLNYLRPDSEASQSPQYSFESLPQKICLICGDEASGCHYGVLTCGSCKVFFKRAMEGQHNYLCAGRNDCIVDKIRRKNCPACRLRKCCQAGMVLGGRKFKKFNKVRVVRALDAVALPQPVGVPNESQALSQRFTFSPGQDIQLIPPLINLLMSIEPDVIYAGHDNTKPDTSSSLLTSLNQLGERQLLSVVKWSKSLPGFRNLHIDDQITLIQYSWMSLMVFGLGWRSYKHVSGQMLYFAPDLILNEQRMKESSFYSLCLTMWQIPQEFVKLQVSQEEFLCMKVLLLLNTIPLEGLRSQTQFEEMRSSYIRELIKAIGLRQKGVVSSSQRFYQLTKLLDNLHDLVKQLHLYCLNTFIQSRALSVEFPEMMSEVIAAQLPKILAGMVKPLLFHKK
In short: (§1)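 Cell-based luciferase reporter assays for GR, AR and PR, run in agonist and antagonist modes. Potency and Emax are averages of at least two determinations, reported with SD.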

Androgen receptor [1] = target: T2, Androgen receptor (Homo sapiens, UniProt P10275); test: Antagonist activity at human androgen receptor in human LNCAP cells harboring firefly luciferase gene after 20 hrs by One-Glo luciferase reporter gene assay; in short: as §1
T2 sequence (P10275 whole entry): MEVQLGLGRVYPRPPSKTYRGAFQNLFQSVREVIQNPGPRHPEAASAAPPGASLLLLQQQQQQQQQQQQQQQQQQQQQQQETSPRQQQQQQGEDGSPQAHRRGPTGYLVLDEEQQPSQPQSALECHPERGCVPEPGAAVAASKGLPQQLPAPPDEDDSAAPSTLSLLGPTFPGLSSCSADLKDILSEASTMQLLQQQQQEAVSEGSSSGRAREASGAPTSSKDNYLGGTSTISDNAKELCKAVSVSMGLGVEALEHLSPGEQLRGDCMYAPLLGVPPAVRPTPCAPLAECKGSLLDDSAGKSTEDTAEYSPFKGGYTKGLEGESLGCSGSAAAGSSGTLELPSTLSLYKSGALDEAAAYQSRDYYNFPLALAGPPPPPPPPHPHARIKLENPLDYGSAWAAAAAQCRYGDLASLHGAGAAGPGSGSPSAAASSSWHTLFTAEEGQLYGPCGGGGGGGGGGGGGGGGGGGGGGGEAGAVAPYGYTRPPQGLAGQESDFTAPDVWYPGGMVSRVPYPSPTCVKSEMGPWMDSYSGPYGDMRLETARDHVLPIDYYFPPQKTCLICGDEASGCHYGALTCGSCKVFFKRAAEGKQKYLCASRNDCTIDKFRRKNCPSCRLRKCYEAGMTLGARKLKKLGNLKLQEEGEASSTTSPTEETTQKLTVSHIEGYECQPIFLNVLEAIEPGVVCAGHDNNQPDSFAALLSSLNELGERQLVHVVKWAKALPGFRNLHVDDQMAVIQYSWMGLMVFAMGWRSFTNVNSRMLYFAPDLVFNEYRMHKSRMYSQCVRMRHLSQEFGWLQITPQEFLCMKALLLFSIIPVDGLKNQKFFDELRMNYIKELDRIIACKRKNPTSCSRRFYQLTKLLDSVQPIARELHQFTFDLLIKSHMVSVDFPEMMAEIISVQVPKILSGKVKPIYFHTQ

Androgen receptor [2] = target: T2, Androgen receptor; test: Agonist activity at human androgen receptor in human LNCAP cells harboring firefly luciferase gene after 20 hrs by One-Glo luciferase reporter gene assay
Glucocorticoid receptor = target: T3, Glucocorticoid receptor (Homo sapiens, UniProt P04150); test: Antagonist activity at human glucocorticoid receptor expressed in CHO-K1 cells harboring firefly luciferase gene after 20 hrs by One-Glo luciferase reporter gene assay
T3 sequence (P04150 whole entry): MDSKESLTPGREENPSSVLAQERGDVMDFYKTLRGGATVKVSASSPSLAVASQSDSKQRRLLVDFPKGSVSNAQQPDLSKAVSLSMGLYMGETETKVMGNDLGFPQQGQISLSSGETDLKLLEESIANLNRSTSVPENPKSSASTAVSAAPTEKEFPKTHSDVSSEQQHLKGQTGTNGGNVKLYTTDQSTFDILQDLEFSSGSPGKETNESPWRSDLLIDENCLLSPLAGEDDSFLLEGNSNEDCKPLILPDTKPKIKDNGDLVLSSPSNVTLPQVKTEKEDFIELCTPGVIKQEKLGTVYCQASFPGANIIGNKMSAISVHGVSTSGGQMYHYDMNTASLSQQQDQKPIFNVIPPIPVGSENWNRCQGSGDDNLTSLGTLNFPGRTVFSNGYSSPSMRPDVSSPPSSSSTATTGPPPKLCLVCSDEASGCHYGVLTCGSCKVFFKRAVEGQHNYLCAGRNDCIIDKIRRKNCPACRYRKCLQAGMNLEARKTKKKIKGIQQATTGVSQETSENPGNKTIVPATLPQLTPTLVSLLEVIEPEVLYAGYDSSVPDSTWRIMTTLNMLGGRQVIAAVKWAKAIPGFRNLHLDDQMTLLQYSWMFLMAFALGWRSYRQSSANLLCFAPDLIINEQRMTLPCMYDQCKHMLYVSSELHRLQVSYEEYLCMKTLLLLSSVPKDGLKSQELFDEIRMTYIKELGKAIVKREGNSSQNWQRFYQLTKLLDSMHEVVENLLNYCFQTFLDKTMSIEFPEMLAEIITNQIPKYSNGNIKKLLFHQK

[3] = target: T4, Progesterone receptor (Homo sapiens) (UniProt P06401); test: Agonist activity at human progesterone receptor expressed in CHO-K1 cells harboring firefly luciferase gene after 20 hrs by One-Glo luciferase reporter gene assay; in short: as §1
T4 sequence (whole entry): T1 sequence (P06401 whole entry)

Androgen receptor [4] = target: T2, Androgen receptor; test: Agonist activity at human androgen receptor in human LNCAP cells harboring firefly luciferase gene after 20 hrs by One-Glo luciferase reporter gene assay relative to mifepristone; in short: as §1
Homo sapiens = organism: Homo sapiens; test: Selectivity ratio, ratio of IC50 for human androgen receptor in human LNCAP cells to IC50 for human glucocorticoid receptor expressed in CHO-K1 cells harboring firefly luciferase gene

| Structure (SMILES) | IC50 (Progesterone receptor) [µM] | IC50 (Androgen receptor [1]) [µM] | EC50 (Androgen receptor [2]) [µM] | IC50 (Glucocorticoid receptor) [µM] | agonist activity [3] | Emax at 20 h (Androgen receptor [4]) [%] | Ratio (Homo sapiens) |
| --- | --- | --- | --- | --- | --- | --- | --- |
| CC#C[C@]1(O)CC[C@H]2[C@@H]3CCC4=CC(=O)CC[C@]4(C)[C@H]3[C@@H](c3ccc(-n4cccc4)cc3)C[C@@]21C | 0.523 | 0.354 | > 2.5 | 0.0522 | inactive | 16.5 |  |
| CN(C)c1ccc([C@H]2C[C@@]3(C)[C@@H](CC[C@@]3(O)C#CC(F)(F)F)[C@@H]3CCC4=CC(=O)CC[C@]4(C)[C@H]32)cc1 | 0.91 | 0.642 | > 2.5 | 0.0472 | inactive | 7.3 |  |
| CCC#C[C@]1(O)CC[C@H]2[C@@H]3CCC4=CC(=O)CC[C@]4(C)[C@H]3[C@@H](c3ccc(N(C)C)cc3)C[C@@]21C | 1.55 | 2.96 | > 2.5 | 0.0737 | inactive | 13.2 |  |
| CC#C[C@]1(O)CC[C@H]2[C@@H]3CCC4=CC(=O)CC[C@]4(C)[C@H]3[C@@H](c3ccc(N4CCCC4)cc3)C[C@@]21C | 4.07 | 3.15 | > 2.5 | 0.0579 | inactive | 10.6 |  |
| CC#C[C@]1(O)CC[C@H]2[C@@H]3CCC4=CC(=O)CC[C@]4(C)[C@H]3[C@@H](c3ccc(OC)cc3)C[C@@]21C | 1.69 | 0.561 | > 2.5 | 0.0583 | inactive | 14.1 |  |
| CC#C[C@]1(O)CC[C@H]2[C@@H]3CCC4=CC(=O)CC[C@]4(C)[C@H]3[C@@H](c3ccc(N(C)C(C)C)cc3)C[C@@]21C | 0.527 | 2.25 | 1.14 | 0.0206 | inactive | 55.9 |  |
| CC#C[C@]1(O)CC[C@H]2[C@@H]3CCC4=CC(=O)CC[C@]4(C)[C@H]3[C@@H](OCc3ccc(Cl)cc3)C[C@@]21C | 0.0082 | 0.085 | 1.89 | 0.0176 | inactive | 47.8 |  |
| CCC(C)(C)C#C[C@]1(O)CC[C@H]2[C@@H]3CCC4=CC(=O)CC[C@@H]4[C@H]3[C@@H](c3ccc(N(C)C)cc3)C[C@@]21C | 0.0211 | 0.175 | > 2.5 | 0.0127 | inactive | 7.3 | 10 to 30 |
| CC(C)C#C[C@]1(O)CC[C@H]2[C@@H]3CCC4=CC(=O)CC[C@]4(C)[C@H]3[C@@H](c3ccc(N(C)C)cc3)C[C@@]21C | 2.08 | > 5 | > 2.5 | 0.062 | inactive | 8.3 |  |
| CN1CCN(c2ccc([C@H]3C[C@@]4(C)[C@@H](CC[C@@]4(O)C#CC(C)(C)C)[C@@H]4CCC5=CC(=O)CC[C@@H]5[C@H]43)cc2)CC1 | 0.0254 | 1.01 | > 2.5 | 0.0358 | inactive | 7.9 | 10 to 30 |
| COCC#C[C@]1(O)CC[C@H]2[C@@H]3CCC4=CC(=O)CC[C@]4(C)[C@H]3[C@@H](c3ccc(N(C)C)cc3)C[C@@]21C | 4.24 | > 5 | > 2.5 | 0.116 | inactive | 17.5 |  |
| CCN(CC)c1ccc([C@H]2C[C@@]3(C)[C@@H](CC[C@@]3(O)C#CC(C)(C)C)[C@@H]3CCC4=CC(=O)CC[C@@H]4[C@H]32)cc1 | 0.006 | 0.263 | > 2.5 | 0.0139 | inactive | 9.4 | 10 to 30 |
| CC#C[C@]1(O)CC[C@H]2[C@@H]3CCC4=CC(=O)CC[C@]4(C)[C@H]3[C@@H](c3ccc(N(C)CCOC)cc3)C[C@@]21C | 1.64 | 1.29 | > 2.5 | 0.0521 | inactive | 20 |  |
